# Measured values as given in ChEMBL document CHEMBL1134337, “Behavioral approach to nondyskinetic dopamine antagonists: identification of seroquel” (J Med Chem, 2001).
# Key:
# Mus musculus [1] = experiment: Antagonism of apomorphine induced climbing was determined in female swiss -Wbster mice after (ip) administration of 20 mg/kg; assay type: functional
# Method in brief: (§1)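 Female Swiss-Webster mice (about 20 g) were fasted about 24 h, then given test compound or vehicle ip or po (N = 20 per group). Vehicle was 0.5% w/w hydroxypropylmethylcellulose with 0.1% w/w Tween 80 in water. After 30 min, mice received apomorphine HCl 1.25 mg/kg sc. At 13 min, each mouse was watched for 1 min; score was mean of highest and lowest rung of 27. Groups were compared with vehicle by Student's t-test.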
# Mus musculus [2] = experiment: Antagonism of apomorphine induced climbing was determined in female swiss -Wbster mice after (po) administration of 40 mg/kg; assay type: functional; method in brief: as §1
# [3] = target: D(2) dopamine receptor (Rattus norvegicus) (UniProt P61169); experiment: Binding affinity at dopamine receptor D2 from rat by spiropiperidone displacement.
# D(2) dopamine receptor (Rattus norvegicus), sequence (P61169 whole entry): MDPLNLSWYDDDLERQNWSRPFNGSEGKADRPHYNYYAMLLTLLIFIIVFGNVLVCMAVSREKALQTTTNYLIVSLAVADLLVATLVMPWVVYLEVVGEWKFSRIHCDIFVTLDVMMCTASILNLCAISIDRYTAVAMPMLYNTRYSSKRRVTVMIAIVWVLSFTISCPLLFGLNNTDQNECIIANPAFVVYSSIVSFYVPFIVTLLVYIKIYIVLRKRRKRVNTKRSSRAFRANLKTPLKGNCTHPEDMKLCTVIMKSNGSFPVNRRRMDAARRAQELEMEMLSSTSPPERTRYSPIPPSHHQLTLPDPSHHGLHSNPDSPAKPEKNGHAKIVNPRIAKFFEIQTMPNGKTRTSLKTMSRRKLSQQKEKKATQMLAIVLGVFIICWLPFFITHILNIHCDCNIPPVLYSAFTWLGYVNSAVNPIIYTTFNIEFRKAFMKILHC
# Method in brief: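 D2 receptor binding was read as % displacement of spiropiperidone, with test compound at 1000 nM unless stated otherwise. IC50 values used at least five concentrations per compound in triplicate. Each value is the mean of two replicate experiments differing by 5% or less.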
# Mus musculus [4] = experiment: Antagonism of apomorphine induced climbing was determined in female swiss -Wbster mice after (po) administration of 80 mg/kg; assay type: functional; method in brief: as §1
# Mus musculus [5] = experiment: Antagonism of apomorphine induced climbing was determined in female swiss -Wbster mice after (po) administration of 20 mg/kg; assay type: functional; method in brief: as §1
# Mus musculus [6] = experiment: Antagonism of apomorphine induced climbing was determined in female swiss -Wbster mice after (ip) administration of 80 mg/kg; assay type: functional; method in brief: as §1
# Mus musculus [7] = experiment: Antagonism of apomorphine induced climbing was determined in female swiss -Wbster mice after (ip) administration of 40 mg/kg; assay type: functional; method in brief: as §1
# Mus musculus [8] = experiment: Antagonism of apomorphine induced swimming was determined in female swiss -Wbster mice after (po) administration of 40 mg/kg; assay type: functional
# Mus musculus [9] = experiment: Antagonism of apomorphine induced swimming was determined in female swiss -Wbster mice after (po) administration of 80 mg/kg; assay type: functional
# Mus musculus [10] = experiment: Antagonism of apomorphine induced swimming was determined in female swiss -Wbster mice after (po) administration of 20 mg/kg; assay type: functional
# Mus musculus [11] = experiment: Antagonism of apomorphine induced climbing was determined in female swiss -Webster mice after (ip) administration of 40 mg/kg; assay type: functional; method in brief: as §1
# Mus musculus [12] = experiment: Antagonism of apomorphine induced climbing was determined in female swiss -Webster mice after (ip) administration of 80 mg/kg; assay type: functional; method in brief: as §1
# Mus musculus [13] = experiment: Antagonism of apomorphine induced climbing was determined in female swiss -Webster mice after (ip) administration of 2.5 mg/kg; assay type: functional; method in brief: as §1
# Mus musculus [14] = experiment: Antagonism of apomorphine induced swimming was determined in female swiss -Webster mice after (ip) administration of 40 mg/kg; assay type: functional
# Mus musculus [15] = experiment: Antagonism of apomorphine induced climbing was determined in female swiss -Webster mice after (ip) administration of 10 mg/kg; assay type: functional; method in brief: as §1
# [16] = Number of animals showing dyskinesias was determined in haloperidol sensitized cebus monkey after (po) administration of 40 mg/kg; assay type: functional
# Method in brief: (§2)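 Adult female and male Cebus monkeys sensitized with oral haloperidol 1 mg/kg once per week until dyskinetic reactions occurred. Test drug given orally (2 mL/kg) in 0.5% w/w hydroxypropylmethylcellulose with 0.1% w/w Tween 80 in distilled water, at least 2 weeks between treatments. Two observers watched continuously for 6-7 h, recording reaction type and severity every 30 min. Score is monkeys with dyskinesias/monkeys tested.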
# Mus musculus [17] = experiment: Antagonism of apomorphine induced swimming was determined in female swiss -Webster mice after (ip) administration of 10 mg/kg; assay type: functional
# Mus musculus [18] = experiment: Antagonism of apomorphine induced climbing was determined in female swiss -Webster mice after (ip) administration of 20 mg/kg; assay type: functional; method in brief: as §1
# Mus musculus [19] = experiment: Antagonism of apomorphine induced swimming was determined in female swiss -Webster mice after (ip) administration of 20 mg/kg; assay type: functional
# Mus musculus [20] = experiment: Antagonism of apomorphine induced climbing was determined in female swiss -Webster mice after (ip) administration of 5 mg/kg; assay type: functional; method in brief: as §1
# Mus musculus [21] = experiment: Antagonism of apomorphine induced swimming was determined in female swiss -Webster mice after (ip) administration of 5 mg/kg; assay type: functional
# Mus musculus [22] = experiment: Antagonism of apomorphine induced swimming was determined in female swiss -Webster mice after (ip) administration of 2.5 mg/kg; assay type: functional
# D(2) dopamine receptor = D(2) dopamine receptor (Rattus norvegicus, UniProt P61169); experiment: Inhibition of spiropiperidone binding at dopamine receptor D2 of rat.
# D(2) dopamine receptor, sequence (P61169 whole entry): as above
# [23] = Number of animals showing dyskinesias was determined in haloperidol sensitized 2 cebus monkeys after (po) administration of 80 mg/kg; assay type: functional; method in brief: as §2
# [24] = Number of animals showing dyskinesias was determined in haloperidol sensitized 2 cebus monkeys after (po) administration of 20 mg/kg; assay type: functional; method in brief: as §2
# [25] = Number of animals showing dyskinesias was determined in haloperidol sensitized 2 cebus monkeys after (po) administration of 40 mg/kg; assay type: functional; method in brief: as §2
# Mus musculus [26] = experiment: Antagonism of apomorphine induced swimming was determined in female swiss -Wbster mice after (po) administration of 2.5 mg/kg; assay type: functional
# Mus musculus [27] = experiment: Antagonism of apomorphine induced swimming was determined in female swiss -Wbster mice after (po) administration of 10 mg/kg; assay type: functional
# [28] = Number of animals showing dyskinesias was determined in haloperidol sensitized 3 cebus monkeys after (po) administration of 80 mg/kg; assay type: functional; conditions: dose 10 mg/kg; in the assay text read “10 mg/kg” for “80 mg/kg”; method in brief: as §2
# Mus musculus [29] = experiment: Antagonism of apomorphine induced swimming was determined in female swiss -Wbster mice after (po) administration of 5 mg/kg; assay type: functional
# Mus musculus [30] = experiment: Antagonism of apomorphine induced swimming was determined in female swiss -Webster mice after (ip) administration of 80 mg/kg; assay type: functional
# Mus musculus [31] = experiment: Antagonism of apomorphine induced swimming was determined in female swiss -Wbster mice after (ip) administration of 80 mg/kg; assay type: functional
compound,measurement,setting,value
OCCOCCN1CCN(C2=Nc3ccc(O)cc3Cc3ccccc32)CC1,Activity,Mus musculus [1],21
same,Activity,Mus musculus [2],17
same,% displacement of spiropiperidone,[3],25%
same,Activity,Mus musculus [4],10
same,Activity,Mus musculus [5],24
same,Activity,Mus musculus [6],2
same,Activity,Mus musculus [7],17
same,Activity,Mus musculus [8],1
same,Activity,Mus musculus [9],3
same,Activity,Mus musculus [10],1
CN1CCN(C2=Nc3cc(Cl)ccc3Cc3ccccc32)CC1,Activity,Mus musculus [11],24
same,% displacement of spiropiperidone,[3],40%
same,Activity,Mus musculus [12],25
CN1CCN(C2=Nc3cc(Cl)ccc3Sc3ccccc32)CC1 [ISOCLOTHIAPINE],% displacement of spiropiperidone,[3],46%
same,Activity,Mus musculus [12],18
c1ccc2c(c1)N=C(N1CCN(CC3COCCO3)CC1)c1ccccc1S2 (stereo not drawn),Activity,Mus musculus [11],2
same,Activity,Mus musculus [13],14
same,Activity,Mus musculus [14],30
same,% displacement of spiropiperidone,[3],50%
same,Activity,Mus musculus [15],1
same,No of monkeys,[16],2
same,Activity,Mus musculus [17],20
same,Activity,Mus musculus [18],0
same,Activity,Mus musculus [19],20
same,Activity,Mus musculus [20],6
same,Activity,Mus musculus [21],13
same,Activity,Mus musculus [22],8
OCCOCCN1CCN(C2=Nc3cc(Cl)ccc3Cc3ccccc32)CC1,IC50,D(2) dopamine receptor,1000 nM
same,No of monkeys,[23],0
same,Activity,Mus musculus [1],19
same,Activity,Mus musculus [2],26
same,No of monkeys,[24],0
same,No of monkeys,[25],0
same,Activity,Mus musculus [4],1
same,Activity,Mus musculus [6],2
same,Activity,Mus musculus [7],6
same,Activity,Mus musculus [8],1
same,Activity,Mus musculus [9],2
CN1CCN(C2=Nc3ccc(O)cc3Sc3ccccc32)CC1,Activity,Mus musculus [13],18
same,IC50,D(2) dopamine receptor,49 nM
same,Activity,Mus musculus [15],1
same,Activity,Mus musculus [18],1
same,Activity,Mus musculus [26],3
same,Activity,Mus musculus [27],34
same,Activity,Mus musculus [20],13
same,No of monkeys,[28],3
same,Activity,Mus musculus [29],10
same,Activity,Mus musculus [10],32
COC[C@H](CN1CCN(C2=Nc3ccccc3Sc3ccccc32)CC1)OC,Activity,Mus musculus [11],19
same,Activity,Mus musculus [14],3
same,% displacement of spiropiperidone,[3],10%
same,Activity,Mus musculus [30],13
same,Activity,Mus musculus [12],1
c1ccc2c(c1)N=C(N1CCN(CC3CCCO3)CC1)c1ccccc1S2 (stereo not drawn),Activity,Mus musculus [11],7
same,Activity,Mus musculus [14],26
same,IC50,D(2) dopamine receptor,417 nM
same,No of monkeys,[25],2
same,Activity,Mus musculus [15],9
same,Activity,Mus musculus [17],7
same,Activity,Mus musculus [18],2
same,Activity,Mus musculus [19],16
same,Activity,Mus musculus [20],21
same,Activity,Mus musculus [21],1
same,Activity,Mus musculus [30],37
same,Activity,Mus musculus [12],1
OCCOCCN1CCN(C2=Nc3cccc(F)c3Sc3ccccc32)CC1,% displacement of spiropiperidone,[3],0%
same,Activity,Mus musculus [6],22
same,Activity,Mus musculus [31],0
OCCOCCN1CCN(C2=Nc3cc(O)ccc3Sc3ccccc32)CC1,% displacement of spiropiperidone,[3],24%
same,Activity,Mus musculus [6],24
same,Activity,Mus musculus [31],0
[O-][S+]1c2ccccc2N=C(N2CCN(CCOCCO)CC2)c2ccccc21 (stereo not drawn) [SULFOXIDE METABOLITE],Activity,Mus musculus [30],0
same,Activity,Mus musculus [12],23
